Series [1] concerns the target GABA-A receptor alpha-1/beta-3 (Homo sapiens) (UniProt P14867+P28472). The experiment in a line: Positive allosteric modulation of GABAA receptor alpha1beta3 (unknown origin) expressed in Xenopus laevis oocytes assessed as GABA-stimulated current amplitude at 1 to 10 uM up to 120 secs by electrophysiological method. Type of series: cell-based. A digest of the protocol:
(§1)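 Two-electrode voltage clamp on Xenopus oocytes injected with subunit mRNA mixtures (α1β3 or α1β2γ2). Compounds at 1 and 10 μM, diluted into measurement buffer, co-applied with GABA at EC3-5, EC20, EC50 and EC80. Result taken as enhancement of the GABA-elicited current.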

Series [2] addresses T1, Peroxisome proliferator-activated receptor gamma (Homo sapiens) (UniProt P37231).
T1 sequence (whole entry): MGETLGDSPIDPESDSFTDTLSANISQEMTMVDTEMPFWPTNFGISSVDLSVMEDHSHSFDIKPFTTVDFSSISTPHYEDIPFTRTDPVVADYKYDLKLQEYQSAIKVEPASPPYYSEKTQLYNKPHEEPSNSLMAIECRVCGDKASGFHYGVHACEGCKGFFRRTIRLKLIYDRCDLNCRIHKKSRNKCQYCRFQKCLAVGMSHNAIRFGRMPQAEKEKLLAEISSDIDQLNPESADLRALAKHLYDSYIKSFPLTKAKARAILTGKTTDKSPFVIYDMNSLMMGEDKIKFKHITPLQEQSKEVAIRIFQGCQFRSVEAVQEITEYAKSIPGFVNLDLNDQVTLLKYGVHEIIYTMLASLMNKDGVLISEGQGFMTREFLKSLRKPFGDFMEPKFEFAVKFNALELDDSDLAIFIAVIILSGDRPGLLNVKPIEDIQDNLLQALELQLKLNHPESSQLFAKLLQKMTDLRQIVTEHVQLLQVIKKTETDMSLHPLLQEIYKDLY
The experiment in a line: Transactivation of human full length PPARgamma expressed in HEK293 cells up to 3 uM after 18 hrs by luciferase reporter gene based luminescence assay. Type of series: cell-based. A digest of the protocol:
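HEK293 cells transfected for 6 h with full-length human PPARγ, a PPRE-firefly luciferase reporter and pEGFP-N1 (internal control). Cells reseeded in serum-free DMEM, dosed at 0.1–30 μM in DMSO and incubated 18 h. Luciferase/EGFP ratio expressed as fold induction over 0.1% DMSO; pioglitazone 5 μM as positive control. EC50 from a variable-slope sigmoidal fit.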

In series [3] the target is GABA-A receptor; alpha-1/beta-2/gamma-2 (Homo sapiens) (UniProt P14867+P47870+P18507). The experiment in a line: Positive allosteric modulation of GABAA receptor alpha1beta2gamma2 (unknown origin) expressed in Xenopus laevis oocytes assessed as GABA-stimulated current amplitude at 1 to 10 uM incubated for 120 secs by electrophysiological method relative to control. Type of series: cell-based. The procedure, abridged:
as §1

The subject of series [4] is Oocyte. The experiment in a line: Induction of current amplitude in Xenopus laevis oocytes after […] by electrophysiological method. Type of series: functional, cell-based.
The test system of series [5] is HEK293. Put plainly: Cytotoxicity against HEK293 cells assessed as decrease in cell viability at 10 uM after 24 hrs by resazurin based assay. As to conditions: human, hek293, 24 h. The procedure, abridged: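 HEK293 cells seeded at 4 × 10^4 cells/well, grown overnight, then exposed to compound at 0.3, 1, 3, 10 and 30 μM for 24 h. Resazurin (10 μg/mL in PBS) added for 4 h at 37 °C. Resorufin fluorescence read at 535 nm excitation/590 nm emission as the viability measure.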

From ChEMBL document CHEMBL4266025, “Stereoselective Synthesis of the Isomers of Notoincisol A: Assigment of the Absolute Configuration of this Natural Product and Biological Evaluation” (J Nat Prod, 2018) come the findings set out here.

The source made the active and inactive calls. The rule behind the calls is not given here.

In the case of `C=C[C@@H](O)C#CC#C[C@@H](/C=C\CCCCCCC)OC(=O)/C=C/c1ccc(O)c(OC)c1`, the outcome in series [1] and in series [4] was Active. Further, in series [2], the result was inactive. The fold change (FC) in series [3] stood at 4.

For the compound `C=C[C@H](O)C#CC#C[C@@H](/C=C\CCCCCCC)OC(=O)/C=C/c1ccc(O)c(OC)c1`, the result in series [1] and in series [4] was Active. Besides, in series [2], the outcome was inactive. For the same compound, the fold change (FC) in series [3] stood at 4.

`C=C[C@@H](O)C#CC#C[C@H](/C=C\CCCCCCC)OC(=O)/C=C/c1ccc(O)c(OC)c1`: the result in series [1] and in series [4] was Active. For the same compound, the fold change (FC) in series [3] came out at 4.

For `CCC[C@@H](O)/C=C/C=C/C=C/C#CC#CCCCO` [CICUTOXIN], in series [2], the outcome was inactive. In addition, in series [5], the Activity result is “Toxic”.

For the compound `C=C[C@H](O)C#CC#C[C@@H](O)/C=C\CCCCCCC`, the outcome in series [2] was inactive. The Activity result in series [5] is “Toxic”.

For `C=CC(O)C#CC#CC(/C=C\CCCCCCC)OC(=O)/C=C/c1ccc(O)c(OC)c1` (stereo not drawn), the outcome in series [2] was inactive. Moreover, the Activity result in series [5] is on record as “Toxic”.

Take `CCC[C@@H](O)CC/C=C/C=C/C#CC#CCCCO` [DIHYDROOENANTHOTOXIN]: the result in series [2] was inactive. The Activity result in series [5] is reported as “Toxic”.

For `C=C[C@H](O)C#CC#C[C@H](/C=C\CCCCCCC)OC(=O)/C=C/c1ccc(O)c(OC)c1`, the result in series [1] and in series [4] was Active. Besides, in series [2], the outcome was inactive. The fold change (FC) in series [3] worked out at 4.
